Source: ChEMBL document CHEMBL3864175, “Sulfonamides as Selective NaV1.7 Inhibitors: Optimizing Potency and Pharmacokinetics to Enable in Vivo Target Engagement” (ACS Med Chem Lett, 2016)

Columns and labels:
[1] = molecular target: Sodium channel protein type 5 subunit alpha (Homo sapiens, UniProt Q14524); test: Inhibition of human Nav1.5 expressed in HEK293 cells assessed as inhibition of sodium current at holding potential of -125 mV measured for 3 to 5 mins by whole cell voltage clamp method; type: cell-based
[2] = Apparent permeability in MDCK cells; type: ADME, cell-based, Canis lupus familiaris; details: dog
In short: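 Apparent permeability measured in parental MDCK cells.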

[3] = Intrinsic clearance in human liver microsomes at 1 uM measured after 40 mins in presence of NADPH by LC-MS/MS analysis; type: ADME; details: read-out: CLH
In short: (§1)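 Clearance measured in rat or human liver microsomes. Test compound at 1 μM, microsomal protein at 250 μg/mL.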

[4] = Intrinsic clearance in rat liver microsomes at 1 uM measured after 40 mins in presence of NADPH by LC-MS/MS analysis; type: ADME; details: read-out: CLH; in short: as §1
[5] = molecular target: Sodium channel protein type 9 subunit alpha (Homo sapiens, UniProt Q15858); test: Inhibition of human Nav1.7 expressed in HEK293 cells assessed as inhibition of sodium current at holding potential of -125 mV measured for 3 to 5 mins by whole cell voltage clamp method; type: cell-based
[6] = Clearance in rat at 0.5 mg/kg, iv by LC-MS/MS analysis; type: ADME, organism-based; details: in vivo
In short: (§2)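 Male rats, n = 2 per group, dosed intravenously at 0.5 mg/kg as a solution in 100% DMSO. Unbound clearance is derived from total clearance.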

[7] = Fraction unbound in rat plasma at 5 uM measured after 45 mins by LC-MS/MS analysis; type: ADME, cell-free
[8] = Unbound clearance in rat at 0.5 mg/kg, iv by LC-MS/MS analysis; type: ADME, organism-based; details: in vivo; in short: as §2
[9] = Dissociation constant, pKa of the compound at pH 1.7 to 11.2 by capillary electrophoresis method; type: physicochemical
In short: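 pKa values calculated from capillary electrophoresis data collected over pH 1.7 to 11.2.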

[10] = Selectivity index, ratio of IC50 for human Nav1.5 expressed in HEK293 cells to IC50 for human Nav 1.7 expressed in HEK293 cells
[11] = Apparent permeability in MDCK cells assessed as drug recovery; type: ADME, cell-based, Canis lupus familiaris; details: dog, read-out: Drug recovery
[12] = Stability in bile duct cannulated Sprague-Dawley rat assessed as parent compound level in bile at 6.67 mg/kg, iv administered through catheter measured after 2 and 4 hrs post dose by LC-MS/MS analysis; type: ADME, organism-based; details: in vivo
[13] = Drug metabolism in bile duct cannulated Sprague-Dawley rat urine assessed as metabolite formation at 6.67 mg/kg, iv administered through catheter measured after 2 and 4 hrs post dose by LC-MS/MS analysis; type: ADME, organism-based; details: in vivo

Chain of Sodium channel protein type 9 subunit alpha (Q15858 whole entry): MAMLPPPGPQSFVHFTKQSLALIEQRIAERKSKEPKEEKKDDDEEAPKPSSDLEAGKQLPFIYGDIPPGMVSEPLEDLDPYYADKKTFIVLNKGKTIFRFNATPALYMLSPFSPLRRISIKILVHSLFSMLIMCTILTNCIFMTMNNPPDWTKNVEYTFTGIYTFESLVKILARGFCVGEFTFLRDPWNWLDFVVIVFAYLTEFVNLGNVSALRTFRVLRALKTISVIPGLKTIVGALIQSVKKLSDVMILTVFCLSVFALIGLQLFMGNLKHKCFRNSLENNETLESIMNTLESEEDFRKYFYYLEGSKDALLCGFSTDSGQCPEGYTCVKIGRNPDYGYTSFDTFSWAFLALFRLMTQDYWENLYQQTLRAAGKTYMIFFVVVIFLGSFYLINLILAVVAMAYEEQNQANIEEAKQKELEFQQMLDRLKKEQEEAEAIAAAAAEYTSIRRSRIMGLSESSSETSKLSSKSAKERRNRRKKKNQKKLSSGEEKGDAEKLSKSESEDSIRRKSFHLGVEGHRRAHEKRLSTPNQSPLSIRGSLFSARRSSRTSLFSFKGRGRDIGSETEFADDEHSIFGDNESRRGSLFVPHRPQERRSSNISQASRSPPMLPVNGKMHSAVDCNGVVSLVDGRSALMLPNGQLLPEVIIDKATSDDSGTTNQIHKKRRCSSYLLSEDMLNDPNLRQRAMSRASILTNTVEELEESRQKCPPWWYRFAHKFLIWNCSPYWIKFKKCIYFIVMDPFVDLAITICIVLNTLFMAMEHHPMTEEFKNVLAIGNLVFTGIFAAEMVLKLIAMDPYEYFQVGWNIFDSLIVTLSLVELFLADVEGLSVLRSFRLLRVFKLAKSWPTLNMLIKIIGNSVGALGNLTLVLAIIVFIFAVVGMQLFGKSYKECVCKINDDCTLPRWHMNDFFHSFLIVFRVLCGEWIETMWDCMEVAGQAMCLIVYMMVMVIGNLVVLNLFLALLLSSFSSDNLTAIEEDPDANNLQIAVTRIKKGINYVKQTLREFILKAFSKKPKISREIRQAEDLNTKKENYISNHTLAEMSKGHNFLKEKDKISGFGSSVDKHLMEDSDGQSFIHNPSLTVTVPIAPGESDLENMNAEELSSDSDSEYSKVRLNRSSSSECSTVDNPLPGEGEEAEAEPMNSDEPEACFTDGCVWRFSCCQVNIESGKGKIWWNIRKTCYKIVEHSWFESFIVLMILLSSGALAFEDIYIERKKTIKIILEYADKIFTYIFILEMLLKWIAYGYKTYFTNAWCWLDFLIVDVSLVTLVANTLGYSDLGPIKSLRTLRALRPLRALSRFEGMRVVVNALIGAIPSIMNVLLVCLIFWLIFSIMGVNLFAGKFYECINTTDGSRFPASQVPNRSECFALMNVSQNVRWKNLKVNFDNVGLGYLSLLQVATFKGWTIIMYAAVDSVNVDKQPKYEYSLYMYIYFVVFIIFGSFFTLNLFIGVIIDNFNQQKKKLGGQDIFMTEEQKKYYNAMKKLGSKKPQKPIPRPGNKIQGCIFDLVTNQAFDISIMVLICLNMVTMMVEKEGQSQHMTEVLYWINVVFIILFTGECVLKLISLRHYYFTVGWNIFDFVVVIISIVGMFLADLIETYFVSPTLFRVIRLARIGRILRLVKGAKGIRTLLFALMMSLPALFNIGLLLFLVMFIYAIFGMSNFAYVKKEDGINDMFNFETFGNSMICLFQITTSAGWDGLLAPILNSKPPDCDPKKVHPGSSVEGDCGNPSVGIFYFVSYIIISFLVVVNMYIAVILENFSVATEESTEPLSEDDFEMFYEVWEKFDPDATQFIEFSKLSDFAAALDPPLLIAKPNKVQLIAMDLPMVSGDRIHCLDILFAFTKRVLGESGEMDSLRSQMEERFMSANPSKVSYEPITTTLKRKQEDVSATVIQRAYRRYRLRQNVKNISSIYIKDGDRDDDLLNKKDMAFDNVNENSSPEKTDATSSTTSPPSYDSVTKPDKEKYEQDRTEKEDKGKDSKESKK
Chain of Sodium channel protein type 5 subunit alpha (Q14524 whole entry): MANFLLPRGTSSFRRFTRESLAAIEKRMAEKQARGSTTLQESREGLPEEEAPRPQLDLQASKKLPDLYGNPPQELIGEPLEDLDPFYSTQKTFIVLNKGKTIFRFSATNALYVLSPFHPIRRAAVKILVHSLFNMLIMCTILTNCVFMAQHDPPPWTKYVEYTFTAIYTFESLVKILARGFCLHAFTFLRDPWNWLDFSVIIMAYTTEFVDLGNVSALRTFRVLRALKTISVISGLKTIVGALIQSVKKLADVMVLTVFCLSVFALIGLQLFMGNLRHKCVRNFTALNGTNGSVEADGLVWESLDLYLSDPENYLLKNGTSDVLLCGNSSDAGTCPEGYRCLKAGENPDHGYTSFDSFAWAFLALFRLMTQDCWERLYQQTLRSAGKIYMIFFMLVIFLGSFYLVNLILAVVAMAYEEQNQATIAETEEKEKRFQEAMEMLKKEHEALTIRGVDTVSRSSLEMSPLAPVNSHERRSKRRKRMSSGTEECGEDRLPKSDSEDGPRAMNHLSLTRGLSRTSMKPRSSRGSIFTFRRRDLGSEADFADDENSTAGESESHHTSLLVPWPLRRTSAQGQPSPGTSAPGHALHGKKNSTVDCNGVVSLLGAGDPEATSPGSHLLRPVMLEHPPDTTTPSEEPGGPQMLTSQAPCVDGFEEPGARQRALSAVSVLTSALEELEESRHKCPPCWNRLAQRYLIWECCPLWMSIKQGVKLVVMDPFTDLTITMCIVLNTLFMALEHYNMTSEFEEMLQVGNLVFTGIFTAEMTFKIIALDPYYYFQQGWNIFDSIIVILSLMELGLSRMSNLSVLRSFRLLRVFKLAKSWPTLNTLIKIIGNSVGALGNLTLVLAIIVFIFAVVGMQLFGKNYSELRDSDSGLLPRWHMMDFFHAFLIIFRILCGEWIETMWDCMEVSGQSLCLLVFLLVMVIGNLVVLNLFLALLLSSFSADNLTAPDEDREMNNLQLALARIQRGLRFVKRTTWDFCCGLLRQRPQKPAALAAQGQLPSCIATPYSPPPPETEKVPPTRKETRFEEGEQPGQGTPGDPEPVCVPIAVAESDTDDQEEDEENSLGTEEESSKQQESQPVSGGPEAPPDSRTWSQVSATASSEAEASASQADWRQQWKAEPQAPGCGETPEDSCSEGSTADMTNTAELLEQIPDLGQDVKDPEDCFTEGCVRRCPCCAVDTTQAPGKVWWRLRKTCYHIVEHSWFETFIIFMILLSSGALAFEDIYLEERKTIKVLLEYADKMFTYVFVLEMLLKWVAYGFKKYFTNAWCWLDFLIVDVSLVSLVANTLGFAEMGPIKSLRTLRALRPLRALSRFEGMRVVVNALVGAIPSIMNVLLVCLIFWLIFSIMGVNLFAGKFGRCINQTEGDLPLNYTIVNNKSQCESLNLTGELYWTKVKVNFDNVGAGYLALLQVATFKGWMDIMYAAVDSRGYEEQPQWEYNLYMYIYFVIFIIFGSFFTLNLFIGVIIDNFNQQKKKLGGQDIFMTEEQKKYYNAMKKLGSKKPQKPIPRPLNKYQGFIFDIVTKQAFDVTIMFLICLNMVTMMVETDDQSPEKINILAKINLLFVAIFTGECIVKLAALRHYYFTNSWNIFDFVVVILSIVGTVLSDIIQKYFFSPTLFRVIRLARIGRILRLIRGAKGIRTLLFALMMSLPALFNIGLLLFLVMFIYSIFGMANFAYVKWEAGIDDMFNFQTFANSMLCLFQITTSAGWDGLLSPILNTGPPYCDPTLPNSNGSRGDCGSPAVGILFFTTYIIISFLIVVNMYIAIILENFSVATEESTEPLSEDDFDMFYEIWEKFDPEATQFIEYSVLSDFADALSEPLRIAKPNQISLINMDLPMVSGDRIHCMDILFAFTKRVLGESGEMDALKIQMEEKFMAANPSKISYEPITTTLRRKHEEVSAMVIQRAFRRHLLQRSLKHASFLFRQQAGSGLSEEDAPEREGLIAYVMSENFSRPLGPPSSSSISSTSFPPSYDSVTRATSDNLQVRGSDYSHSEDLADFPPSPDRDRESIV

| Compound | IC50 [1] [nM] | Papp [2] [×10⁻⁶ cm/s] | microsomal CLint at 1 µM [3] [µL/min/mg] | microsomal CLint at 1 µM [4] [µL/min/mg] | IC50 [5] [nM] | clearance [6] [mL/min/kg] | fraction unbound at 0.75 h, 5 µM [7] | CL free [8] [mL/min/kg] | pKa [9] | Ratio IC50 [10] | recovery [11] [%] | Stability [12] | Drug metabolism [13] |
| --- | --- | --- | --- | --- | --- | --- | --- | --- | --- | --- | --- | --- | --- |
| COc1cc(C(F)(F)F)ccc1-c1nccc2cc(S(=O)(=O)Nc3nccs3)cnc12 | > 30000 | 12 | – | – | – | – | – | – | – | – | – | – | – |
| COc1cc(C(F)(F)F)ccc1-c1cccc2cc(S(=O)(=O)Nc3ccccn3)ccc12 | – | 9.5 | 16 | 25 | > 30000 | – | – | – | – | – | – | – | – |
| COc1cc(C(F)(F)F)ccc1-c1n[nH]c(=O)c2cc(S(=O)(=O)Nc3nccs3)ccc12 | – | 3.2 | – | – | – | 40 | 0.013 | 2670 | – | – | – | – | – |
| Cn1nccc1-c1cc(C(F)(F)F)ccc1-c1cccc2cc(S(=O)(=O)Nc3ncns3)ccc12 | – | < 2 | – | 21 | – | 158 | – | – | – | – | – | – | – |
| COc1cc(C(F)(F)F)ccc1-c1cccc2cc(S(=O)(=O)Nc3nccs3)ccc12 | 21000 | 12 | 25 | 52 | 590 | 0.817 | 0.001 | 817 | 6.7 | – | – | – | – |
| COc1cc(C(F)(F)F)ccc1-c1cccc2cc(S(=O)(=O)Nc3cncs3)ccc12 | – | 28 | 46 | 37 | > 30000 | – | – | – | – | – | – | – | – |
| O=S(=O)(Nc1ncns1)c1ccc2c(-c3ccc(C(F)(F)F)cc3O)cccc2c1 | – | < 2 | 25 | 18 | – | – | 0.001 | – | 3.6 | – | – | – | – |
| COc1cc(C(F)(F)F)ccc1-c1nccc2cc(S(=O)(=O)Nc3nccs3)ccc12 | > 30000 | 34 | – | – | – | 3 | 0.012 | 250 | – | – | – | – | – |
| Cn1nccc1-c1cc(C(F)(F)F)ccc1-c1cn(C)c2cc(S(=O)(=O)Nc3ncns3)ccc12 | > 30000 | 1.3 | – | 19 | 120 | 68.3 | – | – | – | >200 | – | – | – |
| COc1cc(C(F)(F)F)ccc1-c1cccc2cc(S(=O)(=O)Nc3ncccn3)ccc12 | > 30000 | 36 | 17 | < 14 | 1500 | – | – | – | – | – | – | – | – |
| O=S(=O)(Nc1ncns1)c1ccc2c(-c3ccc(C(F)(F)F)cc3C3=CCNCC3)cccc2c1 | > 30000 | 1.3 | < 14 | < 14 | 37 | 90 | 0.1 | – | 3.6 | – | – | – | – |
| COc1cc(C(F)(F)F)ccc1-c1cccc2cc(S(=O)(=O)Nc3ccncn3)ccc12 | > 30000 | 27 | < 14 | < 14 | 510 | – | 0.003 | – | – | – | – | – | – |
| Cc1cc(C(F)(F)F)ccc1-c1cccc2cc(S(=O)(=O)Nc3ncns3)ccc12 | – | > 5 | 15 | < 14 | 48 | – | 0.001 | – | 3.6 | – | < 50 | – | – |
| COc1cc(C(F)(F)F)ccc1-c1cccc2cc(S(=O)(=O)Nc3ncns3)ccc12 | – | 17 | 15 | 18 | 51 | 86.7 | 0.001 | – | 3.7 | – | – | – | – |
| N#Cc1cc(S(=O)(=O)Nc2ncns2)ccc1Oc1ccc(C(F)(F)F)cc1-c1cn[nH]c1 | > 30000 | < 1 | – | 39 | – | 65 | – | – | – | – | – | – | – |
| COc1cc(C(F)(F)F)ccc1-c1cnnc2cc(S(=O)(=O)Nc3nccs3)ccc12 | – | 36 | – | – | – | 18.3 | 0.014 | 1350 | – | – | – | – | – |
| Cn1nccc1-c1cc(Cl)ccc1-c1cn(C)c2cc(S(=O)(=O)Nc3ncns3)ccc12 | – | – | – | – | – | – | – | – | – | – | – | Stable | Metabolite_Notdetected |
| O=S(=O)(Nc1ncns1)c1ccc2c(-c3ccc(C(F)(F)F)cc3Br)cccc2c1 | 21000 | > 5 | < 14 | < 14 | 160 | 4 | 0.003 | 1330 | 3.6 | – | < 50 | – | – |
| COc1cc(C(F)(F)F)ccc1-c1cccc2cc(S(=O)(=O)Nc3cscn3)ccc12 | 21000 | 27 | < 14 | < 14 | 1400 | – | – | – | 7.2 | – | – | – | – |
